According to ChEMBL document CHEMBL4002610, “Design, synthesis and biological activity evaluation of novel 2,6-difluorobenzamide derivatives through FtsZ inhibition” (2017):
≈ marks a conversion by molar mass, not a printed value.

Experiments:
[1] = test system: Staphylococcus aureus; assay: Antibacterial activity against penicillin-resistant Staphylococcus aureus clinical isolate after 24 hrs by broth microdilution method; type: functional
[2] = test system: Staphylococcus aureus; assay: Antibacterial activity against Staphylococcus aureus ATCC 29213 after 24 hrs by broth microdilution method; type: functional; conditions: ATCC 29213, 24 h
Method in brief: (§1)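 MIC by standard broth microdilution per NCCLS guidance. Strain panel: B. subtilis ATCC9372 and S. aureus ATCC25923 as standard susceptible strains, S. aureus ATCC29213 as […], S. pyogenes PS as penicillin-susceptible, S. pneumoniae ATCC49619 as standard susceptible, alongside Gram-negative strains.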

[3] = test system: Streptococcus pneumoniae; assay: Antibacterial activity against Streptococcus pneumoniae ATCC 49619 after 24 hrs by broth microdilution method; type: functional; conditions: ATCC 49619, 24 h; method in brief: as §1
[4] = test system: Escherichia coli; assay: Antibacterial activity against Escherichia coli ATCC 25922 after 24 hrs by broth microdilution method; type: functional; conditions: ATCC 25922, 24 h; method in brief: as §1
[5] = test system: Staphylococcus aureus; assay: Antibacterial activity against Staphylococcus aureus ATCC 25923 after 24 hrs by broth microdilution method; type: functional; conditions: ATCC 25923, 24 h; method in brief: as §1
[6] = test system: Escherichia coli ATCC 25922; assay: Inhibition of FtsZ in Escherichia coli ATCC 25922 assessed as decrease in cell division by measuring lowest compound concentration at which bacterial filamentation is observed after 5 hrs by phase-contrast light microscopy
Method in brief: (§2)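 Cell division inhibition scored by cell morphology under phase-contrast light microscopy. B. subtilis ATCC9372, E. coli ATCC25922 and S. aureus ATCC25923 were exposed to compound. The lowest concentration giving filamentation (B. subtilis, E. coli) or ballooning (S. aureus) was recorded as the cell division inhibitory concentration.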

[7] = test system: Pseudomonas aeruginosa; assay: Antibacterial activity against Pseudomonas aeruginosa ATCC 27853 after 24 hrs by broth microdilution method; type: functional; conditions: ATCC 27853, 24 h; method in brief: as §1
[8] = molecular target: T1, Cell division protein FtsZ (Staphylococcus aureus) (UniProt P0A031); assay: Inhibition of FtsZ in Staphylococcus aureus ATCC 25923 assessed as decrease in cell division by measuring lowest compound concentration at which bacterial ballooning is observed after 5 hrs by phase-contrast light microscopy; method in brief: as §2
T1 sequence (whole entry): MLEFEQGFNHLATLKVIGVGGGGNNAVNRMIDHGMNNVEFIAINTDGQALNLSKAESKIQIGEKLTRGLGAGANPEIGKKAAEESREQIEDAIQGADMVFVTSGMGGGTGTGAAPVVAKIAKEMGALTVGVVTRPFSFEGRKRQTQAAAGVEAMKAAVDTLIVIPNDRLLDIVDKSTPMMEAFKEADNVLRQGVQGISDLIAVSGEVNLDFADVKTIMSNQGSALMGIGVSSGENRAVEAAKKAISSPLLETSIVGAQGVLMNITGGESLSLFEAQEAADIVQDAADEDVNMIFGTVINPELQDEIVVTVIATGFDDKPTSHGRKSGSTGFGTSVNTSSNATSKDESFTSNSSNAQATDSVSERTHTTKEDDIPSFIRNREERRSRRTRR

[9] = test system: Bacillus subtilis; assay: Inhibition of FtsZ in Bacillus subtilis ATCC 9372 assessed as decrease in cell division by measuring lowest compound concentration at which bacterial filamentation is observed after 5 hrs by phase-contrast light microscopy; method in brief: as §2
[10] = test system: Streptococcus pyogenes; assay: Antibacterial activity against penicillin-susceptible Streptococcus pyogenes after 24 hrs by broth microdilution method; type: functional; method in brief: as §1
[11] = test system: Bacillus subtilis; assay: Antibacterial activity against Bacillus subtilis ATCC 9372 after 24 hrs by broth microdilution method; type: functional; conditions: ATCC 9372, 24 h; method in brief: as §1

Row | Compound | MIC [1] [µg/mL] | MIC [2] [µg/mL] | MIC [3] [µg/mL] | MIC [4] [µg/mL] | MIC [5] [µg/mL] | INH [6] [µg/mL] | MIC [7] [µg/mL] | INH [8] [µg/mL] | INH [9] [µg/mL] | MIC [10] [µg/mL] | MIC [11] [µg/mL]
1 | CCC(C)Oc1ccc(F)c(C(N)=O)c1F (stereo not given) | 128 (≈ 558 µM) | 128 (≈ 558 µM) | 128 (≈ 558 µM) | 128 (≈ 558 µM) | 64 (≈ 279 µM) | 64 | 128 (≈ 558 µM) | 32 | 128 | > 128 | 128 (≈ 558 µM)
2 | NC(=O)c1c(F)ccc(OC2CCCC2)c1F | 512 (≈ 2120 µM) | 256 (≈ 1060 µM) | 128 (≈ 531 µM) | 128 (≈ 531 µM) | 256 (≈ 1060 µM) | 64 | 128 (≈ 531 µM) | 256 | 256 | > 128 | 512 (≈ 2120 µM)
3 | COc1cc(/C=C/C(=O)CC(=O)/C=C/c2ccc(O)c(OC)c2)ccc1O [CURCUMIN] | 4100 (≈ 11100 µM) | 4100 (≈ 11100 µM) | > 4100 | 512 (≈ 1390 µM) | 2050 (≈ 5560 µM) | 256 | 4100 (≈ 11100 µM) | 1020 | 16 | > 4100 | 32 (≈ 86.9 µM)
4 | NC(=O)c1c(F)ccc(OCCCCBr)c1F | 8 (≈ 26 µM) | 32 (≈ 104 µM) | > 128 | 128 (≈ 415 µM) | 4 (≈ 13 µM) | 64 | 128 (≈ 415 µM) | 4 | 1 | 128 (≈ 415 µM) | 4 (≈ 13 µM)
5 | CC(C)CCOc1ccc(F)c(C(N)=O)c1F | 16 (≈ 65.8 µM) | 16 (≈ 65.8 µM) | 128 (≈ 526 µM) | 128 (≈ 526 µM) | 64 (≈ 263 µM) | 64 | 128 (≈ 526 µM) | 4 | 4 | > 128 | 8 (≈ 32.9 µM)
6 | NC(=O)c1c(F)ccc(OCCCCCCBr)c1F | 2 (≈ 5.95 µM) | 2 (≈ 5.95 µM) | > 128 | 128 (≈ 381 µM) | 1 (≈ 2.97 µM) | 64 | 128 (≈ 381 µM) | 1 | 0.5 | 64 (≈ 190 µM) | 1 (≈ 2.97 µM)
7 | NC(=O)c1c(F)ccc(OCCCCCCCl)c1F | 8 (≈ 27.4 µM) | 16 (≈ 54.8 µM) | 128 (≈ 439 µM) | 256 (≈ 878 µM) | 2 (≈ 6.86 µM) | 128 | 256 (≈ 878 µM) | 0.5 | 0.25 | > 128 | 0.5 (≈ 1.71 µM)
8 | NC(=O)c1c(F)ccc(O)c1F | 1020 (≈ 5920 µM) | 512 (≈ 2960 µM) | 4100 (≈ 23700 µM) | 512 (≈ 2960 µM) | 1020 (≈ 5920 µM) | 512 | 512 (≈ 2960 µM) | 2050 | 1020 | > 4100 | 1020 (≈ 5920 µM)
9 | NC(=O)c1c(F)ccc(OCCn2cnc3cc([N+](=O)[O-])ccc32)c1F | 1020 (≈ 2830 µM) | 512 (≈ 1410 µM) | 256 (≈ 707 µM) | 256 (≈ 707 µM) | 256 (≈ 707 µM) | 128 | 512 (≈ 1410 µM) | 256 | 32 | 512 (≈ 1410 µM) | 64 (≈ 177 µM)
10 | NC(=O)c1c(F)ccc(OC2CCCCC2)c1F | 256 (≈ 1000 µM) | 256 (≈ 1000 µM) | 128 (≈ 501 µM) | 128 (≈ 501 µM) | 128 (≈ 501 µM) | 64 | 128 (≈ 501 µM) | 128 | 64 | > 128 | 64 (≈ 251 µM)
11 | NC(=O)c1c(F)ccc(OCCCCl)c1F | 32 (≈ 128 µM) | 32 (≈ 128 µM) | > 128 | 128 (≈ 513 µM) | 16 (≈ 64.1 µM) | 64 | 128 (≈ 513 µM) | 32 | 16 | 128 (≈ 513 µM) | 32 (≈ 128 µM)
12 | NC(=O)c1c(F)ccc(OCCCCCl)c1F | 8 (≈ 30.3 µM) | 8 (≈ 30.3 µM) | 128 (≈ 485 µM) | 128 (≈ 485 µM) | 8 (≈ 30.3 µM) | 64 | 128 (≈ 485 µM) | 4 | 2 | 64 (≈ 243 µM) | 4 (≈ 15.2 µM)
13 | NC(=O)c1c(F)ccc(OCCCCCCn2cnc3ccccc32)c1F | 1020 (≈ 2740 µM) | 256 (≈ 686 µM) | 256 (≈ 686 µM) | 512 (≈ 1370 µM) | 512 (≈ 1370 µM) | 256 | 512 (≈ 1370 µM) | 128 | 128 | 512 (≈ 1370 µM) | 256 (≈ 686 µM)
14 | CC(C)Oc1ccc(F)c(C(N)=O)c1F | 256 (≈ 1190 µM) | 256 (≈ 1190 µM) | 128 (≈ 595 µM) | 256 (≈ 1190 µM) | 256 (≈ 1190 µM) | 64 | 128 (≈ 595 µM) | 128 | 128 | > 128 | 256 (≈ 1190 µM)
15 | NC(=O)c1c(F)ccc(OCCBr)c1F | 32 (≈ 114 µM) | 64 (≈ 229 µM) | > 128 | 128 (≈ 457 µM) | 16 (≈ 57.1 µM) | 32 | 128 (≈ 457 µM) | 16 | 2 | 64 (≈ 229 µM) | 16 (≈ 57.1 µM)
16 | NC(=O)c1c(F)ccc(OCCCn2cnc3cc([N+](=O)[O-])ccc32)c1F | 1020 (≈ 2720 µM) | 512 (≈ 1360 µM) | 512 (≈ 1360 µM) | 1020 (≈ 2720 µM) | 1020 (≈ 2720 µM) | 512 | 512 (≈ 1360 µM) | 1020 | 128 | 512 (≈ 1360 µM) | 256 (≈ 680 µM)
17 | NC(=O)c1c(F)ccc(OCCCCCCl)c1F | 16 (≈ 57.6 µM) | 32 (≈ 115 µM) | 128 (≈ 461 µM) | 128 (≈ 461 µM) | 16 (≈ 57.6 µM) | 64 | 128 (≈ 461 µM) | 16 | 2 | 64 (≈ 230 µM) | 4 (≈ 14.4 µM)
18 | CCOC(=O)COc1ccc(F)c(C(N)=O)c1F | 256 (≈ 988 µM) | 256 (≈ 988 µM) | 128 (≈ 494 µM) | 128 (≈ 494 µM) | 128 (≈ 494 µM) | 64 | 128 (≈ 494 µM) | 64 | 32 | > 128 | 64 (≈ 247 µM)
19 | NC(=O)c1c(F)ccc(OCCCn2cnc3ccccc32)c1F | 1020 (≈ 3090 µM) | 512 (≈ 1550 µM) | 512 (≈ 1550 µM) | 512 (≈ 1550 µM) | 1020 (≈ 3090 µM) | 512 | 512 (≈ 1550 µM) | 256 | 512 | 1020 (≈ 3090 µM) | 1020 (≈ 3090 µM)
20 | NC(=O)c1c(F)ccc(OCCCBr)c1F | 32 (≈ 109 µM) | 32 (≈ 109 µM) | > 128 | 128 (≈ 435 µM) | 16 (≈ 54.4 µM) | 64 | 128 (≈ 435 µM) | 16 | 16 | 64 (≈ 218 µM) | 32 (≈ 109 µM)
21 | NC(=O)c1c(F)ccc(OCc2nc3cc([N+](=O)[O-])ccc3[nH]2)c1F | 512 (≈ 1470 µM) | 256 (≈ 735 µM) | 256 (≈ 735 µM) | 512 (≈ 1470 µM) | 512 (≈ 1470 µM) | 128 | 256 (≈ 735 µM) | 128 | 64 | 1020 (≈ 2940 µM) | 64 (≈ 184 µM)
22 | NC(=O)c1c(F)ccc(OCCCCCBr)c1F | 16 (≈ 49.7 µM) | 16 (≈ 49.7 µM) | 128 (≈ 397 µM) | 256 (≈ 795 µM) | 8 (≈ 24.8 µM) | 64 | 256 (≈ 795 µM) | 4 | 2 | 128 (≈ 397 µM) | 16 (≈ 49.7 µM)
23 | CCCCC(CC)COc1ccc(F)c(C(N)=O)c1F (stereo not given) | 8 (≈ 28 µM) | 8 (≈ 28 µM) | 64 (≈ 224 µM) | 256 (≈ 897 µM) | 1 (≈ 3.5 µM) | 64 | 128 (≈ 449 µM) | 0.25 | 0.125 | > 128 | 0.25 (≈ 0.876 µM)
24 | CCOCCC(=O)COc1ccc(F)c(C(N)=O)c1F | 256 (≈ 891 µM) | 128 (≈ 446 µM) | 128 (≈ 446 µM) | 256 (≈ 891 µM) | 64 (≈ 223 µM) | 64 | 128 (≈ 446 µM) | 128 | 32 | > 128 | 64 (≈ 223 µM)
25 | NC(=O)c1c(F)ccc(OCCCCCn2cnc3cc([N+](=O)[O-])ccc32)c1F | 2050 (≈ 5060 µM) | 1020 (≈ 2530 µM) | 512 (≈ 1270 µM) | 512 (≈ 1270 µM) | 512 (≈ 1270 µM) | 256 | 512 (≈ 1270 µM) | – | 32 | 1020 (≈ 2530 µM) | 512 (≈ 1270 µM)
26 | CC(C)COc1ccc(F)c(C(N)=O)c1F | 64 (≈ 279 µM) | 128 (≈ 558 µM) | 128 (≈ 558 µM) | 256 (≈ 1120 µM) | 32 (≈ 140 µM) | 64 | 128 (≈ 558 µM) | 16 | 32 | > 128 | 64 (≈ 279 µM)
